# Source: article PMC11350716 (JACS Au, 2024)
# Columns and labels:
# [1] = type: in vivo; details: mice, intravenous, 0.02 mg/mouse as ICG, brains harvested after 48 h
# Summary of the method: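 Mice received the test compound or free ICG alone by intravenous injection. Brains were harvested 48 h later and imaged for near-infrared ICG fluorescence, with instrument sensitivity set to 1,600–3,000 (fluorescence intensity a.u.).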
# VIPR2 = details: read-out: antagonist activity IC50; cited from earlier work
Compound,ICG fluorescence in the brain [1],IC50 (VIPR2) [nM]
CCCC[C@@H]1NC(=O)[C@H](CCC(=O)O)NC(=O)[C@H](C)NC(=O)[C@H](CC(C)C)NC(=O)[C@H](CCCC)NC(=O)[C@H](Cc2ccc(O)cc2)NC(=O)[C@H](CCCCN)NC(=O)[C@H](Cc2ccc(O)cc2)NC(=O)[C@H]([C@@H](C)O)NC(=O)[C@@H](NC(=O)[C@@H]2CCCN2C(=O)[C@@H](NC(=O)CNC(=O)CCOCCOCCOCCOCCn2nnc3c2-c2ccccc2CN(C(=O)CCNC(=O)CCOCCOCCOCCOCCOCCC(=O)NCCC(=O)N2Cc4ccccc4-c4c(nnn4CCNC(=O)CCCCCN4C(=CC=CC=CC=CC5=[N+](CCCCS(=O)(=O)[O-])c6ccc7ccccc7c6C5(C)C)C(C)(C)c5c4ccc4ccccc54)-c4ccccc42)c2ccccc2-3)[C@@H](C)O)CSSC[C@@H](C(=O)O)NC1=O [ICG-KS-487],Fluorescence was clearly observed,
"CC1(C)C(/C=C/C=C/C=C/C=C2\N(CCCCS(=O)(=O)O)c3ccc4ccccc4c3C2(C)C)=[N+](CCCCS(=O)(=O)[O-])c2ccc3ccccc3c21 [ICG, indocyanine green, reference compound]",but not in the brains,
Ac-(CPPYLP[KYLC)D]LI-NH2 (bicyclic or more) [KS-133],,25
